In ChEMBL document CHEMBL3045045, “Antifungal activity of CHE-23C, a dimeric sesquiterpene from Chloranthus henryi” (2009):
Values after ≈ are worked out from the molar mass of the structure shown.

Experiments:
Assay type in all cases: functional
Puccinia recondita [1] = test: Antifungal activity against Puccinia recondita infected compound pre-treated wheat plant seedlings assessed as wheat leaf rust disease control efficacy at 50 ug/mL under greenhouse conditions
Method in brief: (§1)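 Barley or wheat seedlings sprayed to runoff with compound in 1% Tween 20 containing water/DMSO (99:1); controls got Tween 20 with 1% DMSO; left 24 h before inoculation; greenhouse. Pots in randomized complete block, three replicates; infected leaf area averaged and converted to % control = 100×[(A−B)/A] versus Tween-only plants.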

Puccinia recondita [2] = test: Antifungal activity against Puccinia recondita infected compound pre-treated wheat plant seedlings assessed as wheat leaf rust disease control efficacy at 20 ug/mL under greenhouse conditions; method in brief: as §1
Botrytis cinerea [3] = test: Antifungal activity against Botryotinia fuckeliana infected in compound pre-treated tomato plant seedlings assessed as tomato gray mold disease control efficacy at 50 ug/mL measured 3 days post fungus inoculation under greenhouse conditions
Botrytis cinerea [4] = test: Antifungal activity against Botryotinia fuckeliana infected in compound pre-treated tomato plant seedlings assessed as tomato gray mold disease control efficacy at 5 ug/mL measured 3 days post fungus inoculation under greenhouse conditions
Phytophthora infestans [5] = test: Antifungal activity against Phytophthora infestans infected compound pre-treated tomato plant seedlings assessed as tomato late blight disease control efficacy at 50 ug/mL measured after 2 days under greenhouse conditions
Method in brief: (§2)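 Tomato seedlings at second-leaf stage sprayed to runoff with compound in 1% Tween 20 (water/DMSO 99:1), left 24 h, then sprayed with P. infestans zoospore suspension (5 × 10^4 sporangia/mL). Held 1 day at 20 C, 100% RH, then 2 days in growth chamber. Three replicates, randomized blocks; % control from infected area versus Tween 20/1% DMSO controls.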

Phytophthora infestans [6] = test: Antifungal activity against Phytophthora infestans infected compound pre-treated tomato plant seedlings assessed as tomato late blight disease control efficacy at 100 ug/mL measured after 2 days under greenhouse conditions; method in brief: as §2
Corticium [7] = test: Antifungal activity against Corticium sasaki infected compound pre-treated rice plant seedlings through soil application of fungus assessed as rice sheath blight disease control efficacy at 5 ug/mL under greenhouse conditions
Method in brief: (§3)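 Rice seedlings at fourth-leaf stage sprayed to runoff with compound in 1% Tween 20 (water/DMSO 99:1), left 24 h, then inoculated by adding 7-day-old C. sasaki cultures to soil. Greenhouse; three replicates, randomized complete block; % control = 100×[(A−B)/A] from infected sheath area relative to Tween 20/1% DMSO-treated plants.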

Corticium [8] = test: Antifungal activity against Corticium sasaki infected compound pre-treated rice plant seedlings through soil application of fungus assessed as rice sheath blight disease control efficacy at 50 ug/mL under greenhouse conditions; method in brief: as §3
Blumeria hordei [9] = test: Antifungal activity against Blumeria graminis f. sp. hordei infected compound pre-treated barley plant seedlings assessed as barley powdery mildew disease control efficacy at 1 ug/mL under greenhouse conditions; method in brief: as §1
Blumeria hordei [10] = test: Antifungal activity against Blumeria graminis f. sp. hordei infected compound pre-treated barley plant seedlings assessed as barley powdery mildew disease control efficacy at 100 ug/mL under greenhouse conditions; method in brief: as §1
Phytophthora infestans [11] = test: Antifungal activity against Phytophthora infestans infected compound pre-treated tomato plant seedlings assessed as tomato late blight disease control efficacy at 10 ug/mL measured after 2 days under greenhouse conditions; method in brief: as §2
Phytophthora infestans [12] = test: Antifungal activity against Phytophthora infestans infected compound pre-treated tomato plant seedlings assessed as tomato late blight disease control efficacy at 2 ug/mL measured after 2 days under greenhouse conditions; method in brief: as §2
Pyricularia grisea [13] = test: Antifungal activity against Magnaporthe grisea infected compound pre-treated rice plant seedlings assessed as rice blast disease control efficacy at 11 ug/mL under greenhouse conditions
Method in brief: (§4)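 Rice seedlings at third-leaf stage sprayed to runoff with compound in 1% Tween 20 (water/DMSO 99:1), left 24 h, then sprayed with M. grisea spores (5 × 10^5 spores/mL). Greenhouse; randomized complete block, three replicates; % control = 100×[(A−B)/A] from infected leaf area versus Tween 20/1% DMSO controls.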

Blumeria hordei [14] = test: Antifungal activity against Blumeria graminis f. sp. hordei infected compound pre-treated barley plant seedlings assessed as barley powdery mildew disease control efficacy at 11 ug/mL under greenhouse conditions
Method in brief: (§5)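 Greenhouse protective assay. Seedlings were sprayed to runoff with compound in 1% Tween 20 containing 1% DMSO; controls got Tween 20 with 1% DMSO. Plants stood 24 h before pathogen inoculation. Infected leaf area was scored. Three replicates in randomized complete blocks; % control = 100 × (A−B)/A against the Tween-only control; means compared by LSD at P = 0.05.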

Puccinia recondita [15] = test: Antifungal activity against Puccinia recondita infected compound pre-treated wheat plant seedlings assessed as wheat leaf rust disease control efficacy at 11 ug/mL under greenhouse conditions; method in brief: as §5
Alternaria kikuchiana = test: Antifungal activity against Alternaria kikuchiana after 48 to 72 hr by agar dilution method
Method in brief: (§6)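 Agar dilution MIC on field-isolate phytopathogens. Compound in DMSO added to molten potato dextrose agar at 0.25-128 μg/mL (2-fold serial dilution). Inocula were 5 mm mycelial disks cut from actively growing colony margins after 3-7 days at 20-25 C. Plates were incubated at 20-25 C for 24-72 h. MIC is the lowest concentration giving complete growth inhibition versus a no-compound control. Run three times.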

Corticium [16] = test: Antifungal activity against Corticium sasaki infected compound pre-treated rice plant seedlings through soil application of fungus assessed as rice sheath blight disease control efficacy at 100 ug/mL under greenhouse conditions
Method in brief: (§7)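 Rice seedlings were sprayed to runoff with compound in 1% Tween 20 containing 1% DMSO; controls got Tween 20 with 1% DMSO. After 24 h, fourth-leaf-stage plants were inoculated by adding 7-day-old C. sasaki cultures to the soil. Infected sheath area was scored. Three replicates in randomized complete blocks; % control = 100 × (A−B)/A against the Tween-only control.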

Rhizoctonia solani = test: Antifungal activity against Rhizoctonia solani after 48 to 72 hr by agar dilution method; method in brief: as §6
Candida albicans [17] = test: Antifungal activity against Candida albicans ATCC 10231 after 48 to 72 hr by agar dilution method
Clavispora lusitaniae = test: Antifungal activity against Clavispora lusitaniae ATCC 6258 after 48 to 72 hr by agar dilution method
Botrytis cinerea [18] = test: Antifungal activity against Botryotinia fuckeliana infected in compound pre-treated tomato plant seedlings assessed as tomato gray mold disease control efficacy at 100 ug/mL measured 3 days post fungus inoculation under greenhouse conditions
Method in brief: (§8)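 Tomato seedlings were sprayed to runoff with compound in 1% Tween 20 containing 1% DMSO; controls got Tween 20 with 1% DMSO. After 24 h, second-leaf-stage plants were sprayed with B. cinerea spores (10^6/mL) and kept dark at 20 C, 100% RH. Infected leaf area was scored 3 days post-inoculation. Three replicates in randomized complete blocks; % control = 100 × (A−B)/A against the Tween-only control.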

Pyricularia grisea [19] = test: Antifungal activity against Magnaporthe grisea after 48 to 72 hr by agar dilution method
Method in brief: (§9)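 Agar dilution: DMSO stock added to molten medium (potato dextrose agar, or V-8 juice agar) at 0.25–128 μg/mL, 2-fold series. Inoculum was 5 mm mycelial disks from actively growing colony margins pre-grown 3–7 days at 20–25 C. Plates incubated 20–25 C for 24–72 h. MIC = lowest concentration giving complete growth inhibition versus compound-free plate; three repeats.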

Botrytis cinerea [20] = test: Antifungal activity against Botryotinia fuckeliana after 48 to 72 hr by agar dilution method; method in brief: as §6
Candida albicans [21] = test: Antifungal activity against Candida albicans isolate A207 after 48 to 72 hr by agar dilution method
Pyricularia grisea [22] = test: Antifungal activity against Magnaporthe grisea infected compound pre-treated rice plant seedlings assessed as rice blast disease control efficacy at 100 ug/mL under greenhouse conditions; method in brief: as §4
Puccinia recondita [23] = test: Antifungal activity against Puccinia recondita infected compound pre-treated wheat plant seedlings assessed as wheat leaf rust disease control efficacy at 33 ug/mL under greenhouse conditions; method in brief: as §5
Puccinia recondita [24] = test: Antifungal activity against Puccinia recondita infected compound pre-treated wheat plant seedlings assessed as wheat leaf rust disease control efficacy at 100 ug/mL under greenhouse conditions; method in brief: as §5
Botrytis cinerea [25] = test: Antifungal activity against Botryotinia fuckeliana infected in compound pre-treated tomato plant seedlings assessed as tomato gray mold disease control efficacy at 11 ug/mL measured 3 days post fungus inoculation under greenhouse conditions; method in brief: as §8
Botrytis cinerea [26] = test: Antifungal activity against Botryotinia fuckeliana infected in compound pre-treated tomato plant seedlings assessed as tomato gray mold disease control efficacy at 33 ug/mL measured 3 days post fungus inoculation under greenhouse conditions; method in brief: as §8
Fusarium oxysporum = test: Antifungal activity against Fusarium oxysporum after 48 to 72 hr by agar dilution method; method in brief: as §6
Corticium [27] = test: Antifungal activity against Corticium sasaki infected compound pre-treated rice plant seedlings through soil application of fungus assessed as rice sheath blight disease control efficacy at 11 ug/mL under greenhouse conditions; method in brief: as §7
Blumeria hordei [28] = test: Antifungal activity against Blumeria graminis f. sp. hordei infected compound pre-treated barley plant seedlings assessed as barley powdery mildew disease control efficacy at 33 ug/mL under greenhouse conditions; method in brief: as §5
Pichia kudriavzevii = test: Antifungal activity against Pichia kudriavzevii ATCC 42720 after 48 to 72 hr by agar dilution method
Candida tropicalis = test: Antifungal activity against Candida tropicalis ATCC 13803 after 48 to 72 hr by agar dilution method
Phytophthora infestans [29] = test: Antifungal activity against Phytophthora infestans after 48 to 72 hr by agar dilution method; method in brief: as §9
Colletotrichum lagenaria = test: Antifungal activity against Colletotrichum lagenaria after 48 to 72 hr by agar dilution method; method in brief: as §6
Phytophthora infestans [30] = test: Antifungal activity against Phytophthora infestans infected compound pre-treated tomato plant seedlings assessed as tomato late blight disease control efficacy at 33 ug/mL measured after 2 days under greenhouse conditions; method in brief: as §2
Pyricularia grisea [31] = test: Antifungal activity against Magnaporthe grisea infected compound pre-treated rice plant seedlings assessed as rice blast disease control efficacy at 33 ug/mL under greenhouse conditions; method in brief: as §4
Globisporangium ultimum = test: Antifungal activity against Pythium ultimum after 48 to 72 hr by agar dilution method; method in brief: as §6
Phytophthora infestans [32] = test: Antifungal activity against Phytophthora infestans infected compound pre-treated tomato plant seedlings assessed as tomato late blight disease control efficacy at 11 ug/mL measured after 2 days under greenhouse conditions; method in brief: as §2
Corticium [33] = test: Antifungal activity against Corticium sasaki infected compound pre-treated rice plant seedlings through soil application of fungus assessed as rice sheath blight disease control efficacy at 33 ug/mL under greenhouse conditions; method in brief: as §7
Cryptococcus neoformans = test: Antifungal activity against Cryptococcus neoformans ATCC 36556 after 48 to 72 hr […]

SMILES: CC1=C(C(=O)Nc2ccccc2)SCCO1 [CARBOXIN]
- Efficacy (Puccinia recondita [1]): 100%
- Efficacy (Puccinia recondita [2]): 43%

SMILES: N#Cc1c[nH]cc1-c1cccc2c1OC(F)(F)O2 [FLUDIOXONIL]
- Efficacy (Botrytis cinerea [3]): 100%
- Efficacy (Botrytis cinerea [4]): 82%

SMILES: N#Cc1c(Cl)c(Cl)c(Cl)c(C#N)c1Cl [CHLOROTHALONIL]
- Efficacy (Phytophthora infestans [5]): 94%
- Efficacy (Phytophthora infestans [6]): 100%

SMILES: OCC1=C[C@H](N[C@H]2C[C@H](CO)[C@@H](O[C@@H]3O[C@H](CO)[C@@H](O)[C@H](O)[C@H]3O)[C@H](O)[C@H]2O)[C@H](O)[C@@H](O)[C@@H]1O [VALIDAMYCIN]
- Efficacy (Corticium [7]): 75%
- Efficacy (Corticium [8]): 100%

SMILES: CCCCNC(=O)n1c(NC(=O)OC)nc2ccccc21 [BENOMYL]
- Efficacy (Blumeria hordei [9]): 90%
- Efficacy (Blumeria hordei [10]): 100%

SMILES: COc1ccc(C(=CC(=O)N2CCOCC2)c2ccc(Cl)cc2)cc1OC [DIMETHOMORPH]
- Efficacy (Phytophthora infestans [11]): 100%
- Efficacy (Phytophthora infestans [12]): 64%

SMILES: C/C=C(\C)C(=O)OC[C@]1(O)[C@H]2C[C@H]2[C@]2(C)[C@@H]3CC4=C5[C@H](/C(=C(/C)C(=O)OC)C(=O)[C@H](O)[C@@]5(C)[C@@H]5C[C@H]45)[C@@]34OC(=O)C(COC(C)=O)=C4C[C@@H]12
- Efficacy (Pyricularia grisea [13]): 67%
- Efficacy (Blumeria hordei [14]): 0%
- Efficacy (Puccinia recondita [15]): 80%
- MIC (Alternaria kikuchiana): 8 µg/mL (≈ 11.8 µM)
- Efficacy (Corticium [16]): 69%
- MIC (Rhizoctonia solani): 16 µg/mL (≈ 23.6 µM)
- MIC (Candida albicans [17]): 64 µg/mL (≈ 94.6 µM)
- MIC (Clavispora lusitaniae): 128 µg/mL (≈ 189 µM)
- Efficacy (Botrytis cinerea [18]): 36%
- MIC (Pyricularia grisea [19]): 4 µg/mL (≈ 5.91 µM)
- MIC (Botrytis cinerea [20]): 8 µg/mL (≈ 11.8 µM)
- MIC (Candida albicans [21]): 8 µg/mL (≈ 11.8 µM)
- Efficacy (Pyricularia grisea [22]): 72%
- Efficacy (Puccinia recondita [23]): 87%
- Efficacy (Puccinia recondita [24]): 100%
- Efficacy (Botrytis cinerea [25]): 7.2%
- Efficacy (Botrytis cinerea [26]): 14%
- MIC (Fusarium oxysporum): 16 µg/mL (≈ 23.6 µM)
- Efficacy (Blumeria hordei [10]): 17%
- Efficacy (Corticium [27]): 50%
- Efficacy (Blumeria hordei [28]): 0%
- MIC (Pichia kudriavzevii): 128 µg/mL (≈ 189 µM)
- MIC (Candida tropicalis): > 128 µg/mL
- MIC (Phytophthora infestans [29]): 32 µg/mL (≈ 47.3 µM)
- MIC (Colletotrichum lagenaria): 8 µg/mL (≈ 11.8 µM)
- Efficacy (Phytophthora infestans [30]): 91%
- Efficacy (Pyricularia grisea [31]): 50%
- MIC (Globisporangium ultimum): 1 µg/mL (≈ 1.48 µM)
- Efficacy (Phytophthora infestans [32]): 29%
- Efficacy (Corticium [33]): 50%
- Efficacy (Phytophthora infestans [6]): 93%
- MIC (Cryptococcus neoformans): 16 µg/mL (≈ 23.6 µM)
